# Experimental data: ChEMBL document CHEMBL1154160, “Synthesis, antiviral activity, and stability of nucleoside analogs containing tricyclic bases” (Eur J Med Chem, 2009)
# Legend:
# CCRF-CEM = assay: (§1) Cytotoxicity against human CEM cells; type: cell-based; conditions: ccrf-cem
# Vero = assay: (§2) Cytotoxicity against african green monkey Vero cells; type: cell-based; conditions: chlorocebus sabaeus, vero
# [1] = test system: Human immunodeficiency virus; assay: Antiviral activity against HIV in human PBM cells; conditions: Human immunodeficiency virus 1, PBMC
# Hepatitis C virus = assay: Antiviral activity against HCV in human Huh7 cells by RNA replicon assay; type: functional, organism-based, Hepacivirus hominis; conditions: Huh-7
# PBMC = assay: (§3) Cytotoxicity against human PBMC cells; type: cell-based; conditions: pbmc
# [2] = as §1; type: cell-based, CCRF-CEM; conditions: CEM (CCRF-CEM) cells
# [3] = as §2; type: cell-based; conditions: chlorocebus sabaeus, Vero cells
# [4] = as §3; type: cell-based; conditions: PBMC cells
# Human alphaherpesvirus 1 = assay: Antiviral activity against HSV1 F in african green monkey Vero cells by plaque reduction assay; type: functional, organism-based; conditions: Human alphaherpesvirus 1, strain F
# [5] = Stability in methanol assessed as 3'-azido-3'-deoxyguanosine levels after 72 hrs; type: physicochemical
# How it was run: (§4)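 Analogs were diluted from a freshly made stock into water and into methanol, with one half held at room temperature and the other at 4°C. Samples were injected at intervals: every 15 min for 2 hr, then hourly, daily and weekly. LC-MS/MS used a C18 column at 30°C with a formate pH 3 (or water)/methanol gradient, ESI-positive SRM. Released guanine-analog was quantified against 10–1000 nM standard curves.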
# [6] = Stability in water assessed as half life; type: physicochemical; conditions: buffer; how it was run: as §4
SMILES,CC50 (CCRF-CEM),CC50 (Vero),EC50 [1],EC90 [1],EC50 (Hepatitis C virus),EC90 (Hepatitis C virus),CC50 (PBMC),CC50 [2],CC50 [3],CC50 [4],EC50 (Human alphaherpesvirus 1),EC90 (Human alphaherpesvirus 1),Activity [5],t1/2 [6]
CCc1cn2c(=O)c3ncn([C@H]4CO[C@@H](CO)O4)c3nc2[nH]1,> 100 µM,> 100 µM,31.5 µM,> 100 µM,> 10 µM,> 10 µM,> 100 µM,,,,,,,
C[C@@]1(O)[C@H](O)[C@@H](CO)O[C@H]1n1cnc2c(=O)n3cc(-c4ccsc4)[nH]c3nc21,> 100 µM,> 100 µM,> 100 µM,> 100 µM,≥ 10 µM,> 10 µM,> 100 µM,,,,,,,
COc1cccc(-c2cn3c(=O)c4ncn([C@H]5CO[C@@H](CO)O5)c4nc3[nH]2)c1,> 100 µM,> 100 µM,20.7 µM,89.6 µM,> 10 µM,> 10 µM,> 100 µM,,,,,,,
CN(C)c1ccc(-c2cn3c(=O)c4ncn([C@H]5C[C@H](N=[N+]=[N-])[C@@H](CO)O5)c4nc3[nH]2)cc1,74.6 µM,> 100 µM,0.14 µM,0.54 µM,> 10 µM,> 10 µM,> 100 µM,,,,,,,
O=c1c2ncn([C@H]3CO[C@@H](CO)O3)c2nc2[nH]c(-c3cccs3)cn12,> 100 µM,> 100 µM,3 µM,16 µM,> 10 µM,> 10 µM,> 100 µM,,,,,,,
C[C@@]1(O)[C@H](O)[C@@H](CO)O[C@H]1n1cnc2c(=O)[nH]c(N)nc21 [2'-B-METHYL-GUANOSINE],,,> 100 µM,> 100 µM,2.3 µM,7.8 µM,,> 100 µM,> 100 µM,> 100 µM,,,,
O=c1c2ncn([C@H]3CO[C@@H](CO)O3)c2nc2[nH]c(-c3ccsc3)cn12,> 100 µM,> 100 µM,0.91 µM,6.6 µM,> 10 µM,> 10 µM,> 100 µM,,,,,,,
COc1ccc(-c2cn3c(=O)c4ncn([C@H]5CO[C@@H](CO)O5)c4nc3[nH]2)cc1,> 100 µM,> 100 µM,3.45 µM,23.9 µM,> 10 µM,> 10 µM,> 100 µM,,,,,,,
O=c1c2ncn([C@H]3CO[C@@H](CO)O3)c2nc2[nH]c(-c3ccc(Cl)cc3)cn12,> 100 µM,> 100 µM,> 100 µM,> 100 µM,> 10 µM,> 10 µM,> 100 µM,,,,,,,
C[C@@]1(O)[C@H](O)[C@@H](CO)O[C@H]1n1cnc2c(=O)n3cc(-c4cccs4)[nH]c3nc21,> 100 µM,44.3 µM,> 100 µM,> 100 µM,6.9 µM,25.6 µM,> 100 µM,,,,,,,
CCN(CC)c1ccc(-c2cn3c(=O)c4ncn([C@H]5CO[C@@H](CO)O5)c4nc3[nH]2)cc1,80.8 µM,63 µM,0.25 µM,1.25 µM,> 10 µM,> 10 µM,> 100 µM,,,,,,,
Nc1nc2c(ncn2[C@H]2C=C[C@@H](CO)C2)c(=O)[nH]1 [CARBOVIR],> 100 µM,> 100 µM,0.043 µM,0.29 µM,> 10 µM,> 10 µM,7 µM,,,,,,,
CCN(CC)c1ccc(-c2cn3c(=O)c4ncn([C@H]5C=C[C@@H](CO)C5)c4nc3[nH]2)cc1,> 100 µM,> 100 µM,0.13 µM,0.65 µM,> 10 µM,> 10 µM,> 100 µM,,,,,,,
[N-]=[N+]=Nc1ccc(-c2cn3c(=O)c4ncn([C@H]5CO[C@@H](CO)O5)c4nc3[nH]2)cc1,> 100 µM,> 100 µM,2.6 µM,11.4 µM,> 10 µM,> 10 µM,> 100 µM,,,,,,,
COc1ccc(-c2cn3c(=O)c4ncn([C@H]5C=C[C@@H](CO)C5)c4nc3[nH]2)cc1,> 100 µM,> 100 µM,0.62 µM,4.9 µM,> 10 µM,> 10 µM,> 100 µM,,,,,,,
Cc1ccc(-c2cn3c(=O)c4ncn([C@H]5CO[C@@H](CO)O5)c4nc3[nH]2)cc1,> 100 µM,> 100 µM,4.9 µM,23.9 µM,> 10 µM,> 10 µM,> 100 µM,,,,,,,
CN(C)c1ccc(-c2cn3c(=O)c4ncn([C@H]5CO[C@@H](CO)O5)c4nc3[nH]2)cc1,> 100 µM,> 100 µM,0.61 µM,1.5 µM,> 10 µM,> 10 µM,> 100 µM,,,,,,,
O=c1c2ncn([C@H]3CO[C@@H](CO)O3)c2nc2[nH]c(-c3ccc(F)cc3)cn12,> 100 µM,> 100 µM,43.5 µM,> 100 µM,> 10 µM,> 10 µM,> 100 µM,,,,,,,

SMILES,CC50 (CCRF-CEM),CC50 (Vero),EC50 [1],EC90 [1],EC50 (Hepatitis C virus),EC90 (Hepatitis C virus),CC50 (PBMC),CC50 [2],CC50 [3],CC50 [4],EC50 (Human alphaherpesvirus 1),EC90 (Human alphaherpesvirus 1),Activity [5],t1/2 [6]
CN(C)c1ccc(-c2cn3c(=O)c4ncn([C@H]5C=C[C@@H](CO)C5)c4nc3[nH]2)cc1,> 100 µM,> 100 µM,0.11 µM,0.47 µM,> 10 µM,> 10 µM,24 µM,,,,,,,
COc1ccc(-c2cn3c(=O)c4ncn([C@H]5C[C@H](N=[N+]=[N-])[C@@H](CO)O5)c4nc3[nH]2)cc1,13.5 µM,> 100 µM,1.3 µM,7 µM,> 10 µM,> 10 µM,56.7 µM,,,,,,,
CN(C)c1ccc(-c2cn3c(=O)c4ncn([C@@H]5O[C@H](CO)[C@@H](O)[C@@]5(C)O)c4nc3[nH]2)cc1,> 100 µM,> 100 µM,,,,,,,,,,,,
O=c1c2ncn([C@H]3C=C[C@@H](CO)C3)c2nc2[nH]c(-c3ccsc3)cn12,> 100 µM,> 100 µM,2.6 µM,15.5 µM,> 10 µM,> 10 µM,> 100 µM,,,,,,,
COc1ccccc1-c1cn2c(=O)c3ncn([C@H]4CO[C@@H](CO)O4)c3nc2[nH]1,> 100 µM,> 100 µM,8.5 µM,26.8 µM,> 10 µM,> 10 µM,> 100 µM,,,,,,,
O=c1c2ncn([C@H]3C=C[C@@H](CO)C3)c2nc2[nH]c(-c3cccs3)cn12,> 100 µM,> 100 µM,0.64 µM,7.1 µM,> 10 µM,> 10 µM,> 100 µM,,,,,,,
O=c1c2ncn([C@H]3CO[C@@H](CO)O3)c2nc2[nH]c(-c3ccccc3)cn12,> 100 µM,> 100 µM,7.1 µM,43.5 µM,> 10 µM,> 10 µM,> 100 µM,,,,,,,
O=c1c2ncn([C@H]3CO[C@@H](CO)O3)c2nc2[nH]c(-c3ccc(F)cc3F)cn12,> 100 µM,> 100 µM,14.7 µM,51.8 µM,> 10 µM,> 10 µM,> 100 µM,,,,,,,
N#Cc1ccc(-c2cn3c(=O)c4ncn([C@H]5CO[C@@H](CO)O5)c4nc3[nH]2)cc1,> 100 µM,> 100 µM,69.3 µM,> 100 µM,> 10 µM,> 10 µM,> 100 µM,,,,,,,
COc1ccc(-c2cn3c(O)c4ncn(COCCO)c4nc3n2)cc1,,,,,,,,,,,12.2 µM,23.7 µM,,
CCc1cn2c(=O)c3ncn([C@@H]4O[C@H](CO)[C@@H](O)[C@@]4(C)O)c3nc2[nH]1,,,> 100 µM,> 100 µM,> 10 µM,> 10 µM,,> 100 µM,> 100 µM,> 100 µM,,,,
COc1ccc(-c2cn3c(=O)c4ncn([C@@H]5O[C@H](CO)[C@@H](O)[C@@]5(C)O)c4nc3[nH]2)cc1,> 100 µM,> 100 µM,> 100 µM,> 100 µM,≥ 10 µM,> 10 µM,> 100 µM,,,,,,,
Cc1ccc(-c2cn3c(=O)c4ncn([C@H]5C=C[C@@H](CO)C5)c4nc3[nH]2)cc1,> 100 µM,> 100 µM,5 µM,30.1 µM,> 10 µM,> 10 µM,> 100 µM,,,,,,,
Nc1nc2c(ncn2[C@H]2CO[C@@H](CO)O2)c(=O)[nH]1,> 100 µM,> 100 µM,0.51 µM,2.4 µM,> 10 µM,> 10 µM,> 100 µM,,,,,,,
O=c1c2ncn([C@H]3C=C[C@@H](CO)C3)c2nc2[nH]c(-c3ccc(Br)cc3)cn12,> 100 µM,> 100 µM,12.3 µM,43.2 µM,> 10 µM,> 10 µM,> 100 µM,,,,,,,
[N-]=[N+]=N[C@H]1C[C@H](n2cnc3c(=O)n4cc(-c5ccccc5)[nH]c4nc32)O[C@@H]1CO,21.8 µM,> 100 µM,8.4 µM,94.1 µM,> 10 µM,> 10 µM,69.6 µM,,,,,,,
CCN(CC)c1ccc(-c2cn3c(=O)c4ncn([C@H]5C[C@H](N=[N+]=[N-])[C@@H](CO)O5)c4nc3[nH]2)cc1,14.1 µM,72.8 µM,0.04 µM,0.34 µM,> 10 µM,> 10 µM,> 100 µM,,,,,,1%,25 min
